# Exocytosis inh: lytic granule exocytosis inhibition. TALL-104 LAMP-1 surface exposure, flow cytometry; cells stimulated with thapsigargin and PMA. inhibition, % at 10 µM. actives 0.66% (n = 360,000). AID 651702;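 active means inhibition above about 55%, limit read from the data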
# MC4R antagonist: blocks human MC4R cAMP signaling; P32245; MC4R-expressing cells, MTII-stimulated cAMP, LANCE TR-FRET; inhibition, % at 6.5 µM; actives 0.48% (n = 360,000);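 active means inhibition above its plate's cutoff, the mean of tested wells on that plate plus 3 SD, cut at about 29% in these data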;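 further: 0% = Melanotan II alone and 100% = Melanotan II plus saturating MCL0020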
#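 System – human MC4R-expressing U2OS cells · Also added – Melanotan II · Dosing – one concentration, 6.5 µM nominal · Timing – 30-min compound, 1-h challenge, 1-h detection, room temperature · Measured by – Eu-cAMP/anti-cAMP TR-FRET, emission 671 nm · Replicates – singlicate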
# EP2 mod: EP2 receptor (human) modulation | induction, % at 25 µM | AID 940 | EP2-expressing cells, cAMP HTRF FRET, PGE2 co-stimulation | P43116 | actives 0.83% (n = 260,000);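 active means compounds whose cAMP rise, as percent of the full-agonist control response, exceeds 60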;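 further: rat C6 glioma line stably carrying human EP2 under a CMV promoter; the protocol text gives 20 µM as final concentration; 100% = response of wells given 1 µM PGE2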
# Target sequence (P43116 whole entry, looked up): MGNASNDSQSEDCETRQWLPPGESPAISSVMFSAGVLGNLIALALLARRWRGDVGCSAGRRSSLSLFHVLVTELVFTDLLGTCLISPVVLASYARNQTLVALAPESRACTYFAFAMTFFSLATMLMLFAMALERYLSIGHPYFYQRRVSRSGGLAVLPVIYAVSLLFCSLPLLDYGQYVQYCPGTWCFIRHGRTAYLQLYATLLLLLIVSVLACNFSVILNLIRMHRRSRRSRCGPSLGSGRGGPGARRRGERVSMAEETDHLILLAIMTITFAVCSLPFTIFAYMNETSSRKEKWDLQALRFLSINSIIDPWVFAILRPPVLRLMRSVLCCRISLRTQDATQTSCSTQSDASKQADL
# MC4R ag barr: human MC4R agonism via beta-arrestin; U2OS MC4R beta-arrestin complementation, luminescence; percent of melanotan II response, DMSO zero; activation, % at 8.9 µM; P32245; actives 0.98% (n = 360,000); AID 540308;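 active means activation above a per-plate cutoff, the mean activation of sample wells on that plate plus 3 SD, cut at about 8% in these data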
# T cell modulator: T cell immune modulation candidate; actives 0.068% (n = 330,000); 2C CD8+ T cell-vesicle binding, flow cytometry; hits give low values; response (vesicle binding), % at 7 µM;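 active means response, share of CD8 T cells binding vesicles, and their 90th percentile fluorescence all below set limits, cut at about 80% in these data, passing the limit was not always enough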;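 further: values below 100% mean blocked vesicle binding to the CD8+ T cells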
#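 Test system: purified 2C TCR transgenic mouse naive CD8+ T cells. Probe or stimulus: QL9-peptide-loaded Drosophila micro-vesicles bearing Ld, ICAM-1 and B7-1. Incubation: binding step 1.5 h, 37 °C, antibody labelling 20 min, ice. Measured by: flow cytometry of vesicle-bound cells.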
# EP2 antag: EP2 receptor (human) inhibition. P43116. C6 glioma cells expressing human EP2, cAMP TR-FRET; cells stimulated with saturating PGE2. inhibition, % at 25 µM. actives 0.52% (n = 260,000);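 active means percent inhibition above 40 after rounding to a whole number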;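 further: rat C6 glioma host cells with rolipram phosphodiesterase inhibitor present; the protocol text gives 20 µM as final concentration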
# cAMP nonselect: counter-screen for MC4R antagonists: nonselective cAMP signaling inhibitors | shares compounds with MC4R antagonist | actives 26% (n = 1,600) | inhibition, % at 6.5 µM | parental U2OS, forskolin cAMP, LANCE TR-FRET | AID 602193;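 active means mean inhibition over triplicates above the low-control well mean plus 3 SD, set per campaign, cut at about 13% in these data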;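 further: signal is single emission at 671 nm which falls as cellular cAMP rises; 0% = forskolin-stimulated wells and 100% = buffer without forskolin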
# MC4R cAMP antag: human MC4R cAMP antagonism confirmation. shares compounds with MC4R antagonist. AID 602195. MC4R-expressing cells, MTII-stimulated cAMP, TR-FRET. inhibition, % at 6.5 µM. actives 27% (n = 1,600); in the data active means inhibition above about 29%;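 further: 0% = agonist stimulated wells alone and 100% = agonist stimulated wells plus saturating reference antagonist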
# * = called active by the depositor; i = inactive; / = not tested or not shown. The list is not random: actives were taken first. Their share in the collection is about 2.6%.
SMILES,Exocytosis inh,MC4R antagonist,EP2 mod,MC4R ag barr,T cell modulator,EP2 antag,cAMP nonselect,MC4R cAMP antag
Nc1nonc1-n1nnc(C(=O)N/N=C/c2cccnc2)c1CSc1ccccc1,5,-2,/,-1,244,/,/,/
Cc1ccc(S(=O)(=O)NCC(=O)OCc2csc(-c3ccccc3)n2)cc1,4,30*,-43,2,234,7,15*,28
Cc1ccc(Cl)cc1NC(=S)N1CCC(c2ccccc2)C1 (stereo not drawn),0,30*,-2,-1,315,4,-1,-5
CC(=O)n1cc([C@@H]2C=C(C(=O)NCc3ccccc3)O[C@H](OCc3ccc(CO)cc3)C2)c2ccccc21,19,36*,-7,-1,0,12,-2,6
COc1cccc(Nc2nc(-c3sc(NC(=O)c4ccco4)nc3C)cs2)c1,-2,35*,-3,-1,511,13,10,20
CCN(CC(=O)Nc1ccc(Cl)c(S(=O)(=O)N(C)C)c1)CC(=O)NC(C)C,21,30*,-11,0,399,5,1,-15
O=C(CN1C(=O)S/C(=C\c2ccccc2)C1=O)NNC(=O)c1ccccc1O,-3,13,-64,0,457,12,/,/
COc1cccc(C(=O)Nc2sc(C(C)C)cc2C(N)=O)c1OC,-11,30*,5,0,0,11,2,20
CS(=O)(=O)c1ccc(C(=O)NCCN2C(=O)S/C(=C\c3cccnc3)C2=O)cc1[N+](=O)[O-],-1,32*,-41,-2,273,4,18*,33*
CSCCC(NC(=O)c1ccc([N+](=O)[O-])cc1Cl)C(=O)OC1CCCCC1=O (stereo not drawn),8,31*,/,0,269,/,14*,39*
NNC(=O)c1ccc(CSc2cccc3cccnc23)cc1,-1,7,-42,-1,198,6,/,/
Cn1nc([N+](=O)[O-])nc1Sc1cccc2cccnc12,0,30*,-9,0,340,14,8,3
O=C(NC(=O)c1ccccc1)Nc1ccccn1,-2,8,/,-3,629,/,/,/
CCc1noc(C)c1C(=O)NCCc1c[nH]c2ccccc12,6,3,/,-1,278,/,/,/
CCC1CCCCN1c1nc(-c2ccncc2)nc2ccccc12 (stereo not drawn),27,-3,47,2,179,7,/,/
CCCCCSc1nncc(=O)[nH]1,0,-5,21,0,317,5,/,/
COc1ccccc1CNc1nc(NCc2ccccc2)nc2ccsc12,25,-17,/,0,/,/,/,/
CCOC(=O)c1sc(NC(=O)CCc2ccc(OC)cc2)nc1C,1,50*,/,2,166,/,1,16
Cc1cc(NC(=O)COc2ccc3ccccc3c2Br)no1,15,46*,/,4,370,/,20*,35*
O=C(NC1CCCC1)C1CCCN1C(=O)Nc1ccc(F)cc1 (stereo not drawn),/,/,6,/,/,7,/,/
Cc1nc2ccc(NC(=O)c3ccc(S(=O)(=O)N(C)c4ccccc4)cc3)cc2s1,2,30*,-63,-1,137,19,27*,25
Cc1csc(NC(=O)c2ccc(Cl)nc2)n1,6,29*,/,0,370,/,3,-7
COc1ccc(N(C(=O)Cn2nnc3ccccc32)C(C(=O)NC2CCCC2)c2cccs2)cc1 (stereo not drawn),/,/,2,/,/,9,/,/
CCOC(=O)N1CCN(C(=O)C[C@@H]2C[C@@]3(C(=O)OC)CCCCC=C3N(Cc3ccc4c(c3)OCO4)C2=O)CC1,-10,/,/,/,/,/,/,/
